KCNK3 block: human KCNK3 channel inhibitors, primary screen, CHO cells, FluxOR thallium flux, B-score. actives 0.84% (n = 340,000). AID 602410, 2012. B-score at 10 µM. Potassium channel subfamily K member 3 (Homo sapiens), O14649. FluxOR fluorescence; active compounds read low;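 active means B-score under library mean minus 4 SD, starting fluorescence ratio at most library mean plus 5 SD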;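 further: more negative B-score means stronger inhibition of thallium flux through KCNK3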
Target sequence (O14649 whole entry, looked up): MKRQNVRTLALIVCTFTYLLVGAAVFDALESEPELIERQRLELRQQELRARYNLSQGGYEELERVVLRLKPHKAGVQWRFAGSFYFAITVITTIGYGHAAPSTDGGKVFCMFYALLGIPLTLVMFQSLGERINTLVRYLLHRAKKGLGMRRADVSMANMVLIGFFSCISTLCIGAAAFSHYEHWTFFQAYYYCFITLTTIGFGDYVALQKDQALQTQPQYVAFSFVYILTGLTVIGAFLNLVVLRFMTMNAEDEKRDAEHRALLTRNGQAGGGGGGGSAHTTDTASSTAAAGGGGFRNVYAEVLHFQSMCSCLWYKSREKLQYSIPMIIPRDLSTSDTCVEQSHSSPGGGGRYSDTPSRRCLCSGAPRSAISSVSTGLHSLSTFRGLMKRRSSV
hERG rescue: hERG rescue from dofetilide block, primary screen, cell-based, CHO-hERG, FluxOR thallium flux, dofetilide IC70. Voltage-gated inwardly rectifying potassium channel KCNH2 (Homo sapiens), Q12809. dofetilide IC70 present. activation (rescue from dofetilide block), less the hit threshold, % at 10 µM. actives 0.51% (n = 310,000). AID 1511, 2009;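 active means activation above the mean of controls blocked by dofetilide plus 5 SD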;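 further: thallium influx through hERG after potassium depolarization seen as dye fluorescence rise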
KCNQ1 inh: inhibitors of human KCNQ1 channel, primary screen, cell-based, thallium flux, high-throughput | CHO-K1 KCNQ1, FluxOR thallium flux fluorescence; active compounds read high | B-score at 10 µM | actives 1.3% (n = 310,000) | AID 2642, 2010;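 active means compounds whose thallium flux B-score, printed positive for inhibition, exceeds three library SD while starting fluorescence stays within three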;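 further: channel opened by potassium depolarization with thallium stimulus after 20 min compound exposure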
KCNQ1 pot: potentiators or activators of KCNQ1 channel, primary screen, cell-based, thallium flux, high-throughput; B-score at 10 µM; AID 2648, 2010; actives 0.35% (n = 310,000); CHO-K1 KCNQ1, thallium flux FluxOR fluorescence; active compounds read high;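 active means fluorescence ratio B-score, a plate-corrected score, at least three library SD, with initial intensity B-score within 5 SD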
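Material: CHO-K1 cells stably expressing KCNQ1. Medium: assay buffer for compound exposure, DMSO matched across wells. Reagent: K+/Tl+ depolarizing stimulus. Compound dosing: single-concentration screen. Times: 37 °C overnight plating, 90-min dark dye load, 20-min compound pretreatment. Technique: FluxOR Tl+ flux fluorescence.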
KCNK9 inh: KCNK9 potassium channel inhibitors, primary screen, HEK293 cells, thallium flux; Potassium channel subfamily K member 9 (Homo sapiens), Q9NPC2; FluxOR thallium flux fluorescence; active compounds read low; B-score at 10 µM; actives 1.2% (n = 310,000); AID 488922, 2010;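 active means ratio B-score over 3 SD below the library mean, with starting fluorescence within 5 SD of its mean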;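 further: negative B-score means less thallium flux so channel inhibition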
PHOSPHO1 block: PubChem AID 1565 | Phosphoethanolamine/phosphocholine phosphatase (Homo sapiens), Q8TCT1 | recombinant PHOSPHO1, absorbance phosphatase assay | inhibition, % at 13.3 µM | actives 1.1% (n = 290,000); in the data active means inhibition above about 60%
KCNK3 confirm: retest of human KCNK3 channel inhibitors, confirmation, CHO cells, FluxOR thallium flux, triplicate; ratio percent of control, % at 10 µM; FluxOR fluorescence; 0% buffer, 100% carvedilol maximal block; actives 99% (n = 2,400); shares compounds with KCNK3 block;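 active means ratio percent of control, averaged over triplicates, above buffer control mean plus 5 SD, cut at about 64% in these data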;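 further: ratio is the fluorescence rise from min to max over baseline after thallium stimulus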
KCNK3 uninduced: thallium flux inhibition in non-induced cells, primary screen, counter-screen for KCNK3 inhibitor project, cell-based, non-induced KCNK3 line, FluxOR thallium, triplicate; non-induced KCNK3 parental cells; active compounds read low; thallium flux ratio (lower = more inhibition) at 10 µM; AID 651747, 2012; shares compounds with KCNK3 block; actives 40% (n = 2,400);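 active means thallium flux ratio, averaged over three wells, more than 5 SD below the buffer control mean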;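 further: host cells are CHO cells without KCNK3 induction; ratio is peak minus trough fluorescence over baseline then normalized to buffer controls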
Numbers without * were called inactive; i = inactive; . = no result shown. Rows were chosen to be rich in hits. Some 4% of all compounds tested hit in one or more screens of this group.

SMILES | KCNK3 block | hERG rescue | KCNQ1 inh | KCNQ1 pot | KCNK9 inh | PHOSPHO1 block | KCNK3 confirm | KCNK3 uninduced
CC(C)N1CCC(N2CCN(Cc3cc4c(cc3Cl)OCO4)CC2CCO)CC1 (configuration not stated) | i | -8.2 | i | i | i | 14.8 | . | .
COc1ccc(/C=C(/C(=O)Nc2ccccc2C(=O)N2CCCC2)c2ccccc2)cc1 | i | -23.9 | i | i | i | 23.4 | . | .
CCN1C(=O)/C(=C\c2ccncc2)SC1=S | i | -3.5 | i | i | i | -7.5 | . | .
COc1ccc(C2/C=C\CN(C(=O)Nc3ccccc3)CC(=O)N2Cc2ccc(F)cc2)cc1 (configuration not stated) | i | -11.5 | i | i | i | 22.1 | . | .
Cc1ccc(CN2CCC(n3nccc3NC(=O)C3CCOC3)CC2)cc1 (configuration not stated) | i | -7.1 | i | i | i | 42.6 | . | .
CC1CCCC(C)N1S(=O)(=O)c1ccc(NC(=O)c2ccccc2C(=O)N2CCOCC2)cc1 (configuration not stated) | -11.7* | -8.6 | i | i | i | -7.0 | 91.0* | i
Oc1ccc(/C=C/c2ccc3cccc(O)c3n2)cc1Br | -10.9* | -11.4 | i | i | i | 35.6 | 134.7* | 0.124*
CCc1nc(Nc2ccccc2OC)c2oc3ccccc3c2n1 | -9.16* | -5.3 | i | i | i | -3.5 | 116.3* | 0.145*
COc1ccccc1Cc1nc2ccccc2n1S(=O)(=O)c1ccc(Cl)cc1 | i | -2.6 | i | i | i | 13.4 | . | .
O=C(Nc1ccccc1N1CCOCC1)c1cc2c(s1)CCCCC2 | -10.4* | -5.4 | i | i | i | -13.4 | 118.3* | i
O=C(C1CCC(=O)N(C2CCCC2)C1)N1CCN(c2ccc(Cl)cc2)CC1 (configuration not stated) | i | -7.0 | i | i | i | 7.9 | . | .
O=C(Nc1ccccc1N1CCOCC1)c1cccc(NS(=O)(=O)c2ccc(F)c(F)c2)c1 | -8.73* | -10.4 | i | i | i | 1.5 | 94.3* | 0.159*
COC(=O)c1cn(CCOc2ccc(C)cc2)c2ccccc12 | -8.93* | -5.0 | i | i | i | -10.9 | 108.0* | i
CCCc1cc(C(=O)Nc2cc(OC)ccc2OC)cs1 | -10.4* | -3.5 | i | i | i | -19.5 | 130.0* | 0.155*
CC(C)(CNC(=S)NCCc1ccccc1)CNC(=S)NCCc1ccccc1 | -9.35* | -18.6 | 14* | i | i | -4.0 | 116.0* | 0.104*
O=C(O)c1ccc(CSc2nc3ccccc3c(=O)n2-c2ccccc2)cc1 | i | -4.3 | i | i | i | -12.5 | . | .
O=C(CCn1cncn1)N1CCCC(N2CCN(c3ccc(F)cc3)CC2)C1 (configuration not stated) | i | -9.6 | i | i | i | 27.6 | . | .
C(=C\CSc1nnnn1-c1ccccc1)/CSc1nnnn1-c1ccccc1 | -9.68* | -14.8 | i | i | i | 4.6 | 106.3* | i
O=C(Nc1ccccc1O)N1c2ccccc2Sc2ccccc21 | -10.3* | -18.6 | i | i | i | 29.0 | 103.3* | i
OCc1c(OCc2cccc(F)c2)ccc2ccccc12 | -9.5* | -6.9 | i | i | i | 8.5 | 97.3* | i
Cc1ccc(Cl)cc1N1CCN(C(=O)C2CCC(=O)N(C3CCCCCC3)C2)CC1 (configuration not stated) | -11.3* | -16.6 | i | i | i | 37.6 | 109.7* | i
